Laboratory results: article PMC4493932 (MedChemComm, 2013)
Where two headings read alike, the source gives them in different places. Marks after values point to notes of the source that are not given here. Each block holds one compound with its values, some of them ahead of it.

What was measured:
[1] = molecular target: P2Y6R expressed on 1321N1 astrocytoma cells (Homo sapiens, UniProt Q15077); assay: Flow cytometry; type: cell-based; details: for Inhibition of fluorescent binding of 16 to 1321N1-P2Y6R cells: 30 min pre-incubation, then 16 for 2 min, FCM
Procedure, shortened: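 1321N1 human astrocytoma cells stably expressing human P2Y6R were pre-incubated 30 min with known P2Y6R ligands. Cells were then exposed for 2 min to an Alexa Fluor 488-conjugated nucleotide agonist, and labeling was read by flow cytometry. Fluorescence was converted to MESF. Nonspecific binding was defined with 100 μM UDP, and autofluorescence came from receptor-expressing cells without probe.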

[2] = molecular target: P2Y6R-expressing 1321N1 astrocytoma cells (Homo sapiens, UniProt Q15077); assay: Fluorescence/confocal microscopy of P2Y6R-expressing 1321N1 astrocytoma cells; type: cell-based; details: for Inhibition of fluorescent labeling by 16 (micrographs): 500 nM, 30 min preincubation at 37 °C, 16 500 nM, 60 min
Procedure, shortened: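 Stably P2Y6R-expressing 1321N1 astrocytoma cells were exposed to an Alexa Fluor 488-conjugated nucleotide agonist (500 nM, 60 min, 37 °C), with or without a known P2Y6R agonist or a diisothiocyanate antagonist. Green fluorescence was imaged on a fluorescence microscope (excitation 495 nm, emission 519 nm).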

hP2Y4R = hP2Y4R (Homo sapiens, UniProt P51582); assay: PLC activation in 1321N1 cells stably expressing the hP2Y4R; type: cell-based; details: percent of maximal activation by full agonist at 10 μM
Procedure, shortened: (§1)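 Agonist-induced phospholipase C activation in 1321N1 human astrocytoma cells stably expressing recombinant human P2Y6, P2Y2 or P2Y4 receptor. EC50 values are given as mean ± SEM. Efficacy is expressed as percent of the maximal activation by a full agonist at 10 μM. Subtype selectivity is taken as the ratio of EC50 values.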

P2Y6R = details: cited from earlier work; for EC50: read-out: P2Y6R agonist EC50
[3] = test system: 1321N1 astrocytoma cells not expressing a P2YR; assay: Fluorescence microscopy of 1321N1 astrocytoma cells not expressing a P2YR; type: cell-based, human; details: incubated with 16
Procedure, shortened: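 Confocal microscopy of 1321N1 astrocytoma cells incubated with the fluorescent test compound at 2 μM (figure panels give 1 μM) for 60 min at 37 °C. Cell-associated fluorescence was compared with receptor-expressing cells and with cells without the probe.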

hP2Y2R = hP2Y2R (Homo sapiens, UniProt P41231); assay: PLC activation in 1321N1 cells stably expressing the hP2Y2R; type: cell-based; details: for EC50: read-out: Potency, EC50, P2Y2, 1321N1 astrocytoma cells expressing recombinant hP2Y2, mean ± SEM, NE = no effect
Procedure, shortened: as §1

hP2Y1R = hP2Y1R (Homo sapiens, UniProt P47900); assay: Labeling of 1321N1 cells expressing the hP2Y1R; type: cell-based; details: data not shown
human (h) P2Y6R = human (h) P2Y6R (Homo sapiens, UniProt Q15077); assay: PLC activation in 1321N1 human astrocytoma cells stably expressing the hP2Y6R; type: cell-based
Procedure, shortened: as §1

hP2Y14R = molecular target: T1, hP2Y14R (Homo sapiens, UniProt Q15391); type: cell-based; details: concentrations up to 10 μM; C6 rat glioma cells
T1 sequence (Q15391 1-338): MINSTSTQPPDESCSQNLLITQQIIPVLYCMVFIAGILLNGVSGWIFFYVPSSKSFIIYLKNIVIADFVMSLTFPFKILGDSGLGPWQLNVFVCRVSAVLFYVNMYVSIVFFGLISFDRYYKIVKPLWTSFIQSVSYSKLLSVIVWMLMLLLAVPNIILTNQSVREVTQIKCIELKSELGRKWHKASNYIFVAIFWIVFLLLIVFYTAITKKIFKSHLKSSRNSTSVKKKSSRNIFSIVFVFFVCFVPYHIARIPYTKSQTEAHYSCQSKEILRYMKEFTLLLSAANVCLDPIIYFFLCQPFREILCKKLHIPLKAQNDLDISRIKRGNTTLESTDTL

[4] = test system: control 1321N1 astrocytoma cells; assay: FCM labeling of control 1321N1 astrocytoma cells; type: cell-based, human; details: 60 min incubation
Procedure, shortened: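 Whole-cell flow cytometry labelling with the Alexa Fluor 488-tagged test compound, 400 nM. Autofluorescence came from cells without the probe. Nonspecific binding was taken in the presence of 100 μM UDP, and specific binding is total minus nonspecific. Fluorescence was converted to molecules of equivalent soluble fluorochrome (MESF). Histograms are from one of three independent experiments.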

Sequence of hP2Y2R (P41231 whole entry): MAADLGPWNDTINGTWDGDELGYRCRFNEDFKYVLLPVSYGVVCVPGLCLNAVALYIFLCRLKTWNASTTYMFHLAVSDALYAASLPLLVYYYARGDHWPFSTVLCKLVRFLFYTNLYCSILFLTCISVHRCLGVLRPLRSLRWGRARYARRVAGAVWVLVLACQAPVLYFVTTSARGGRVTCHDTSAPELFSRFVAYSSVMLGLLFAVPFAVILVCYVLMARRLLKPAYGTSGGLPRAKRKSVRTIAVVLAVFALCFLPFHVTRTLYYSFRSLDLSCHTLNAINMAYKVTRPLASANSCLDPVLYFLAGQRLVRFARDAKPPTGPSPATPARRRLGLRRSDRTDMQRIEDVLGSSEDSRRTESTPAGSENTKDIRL
Sequence of hP2Y4R (P51582 whole entry): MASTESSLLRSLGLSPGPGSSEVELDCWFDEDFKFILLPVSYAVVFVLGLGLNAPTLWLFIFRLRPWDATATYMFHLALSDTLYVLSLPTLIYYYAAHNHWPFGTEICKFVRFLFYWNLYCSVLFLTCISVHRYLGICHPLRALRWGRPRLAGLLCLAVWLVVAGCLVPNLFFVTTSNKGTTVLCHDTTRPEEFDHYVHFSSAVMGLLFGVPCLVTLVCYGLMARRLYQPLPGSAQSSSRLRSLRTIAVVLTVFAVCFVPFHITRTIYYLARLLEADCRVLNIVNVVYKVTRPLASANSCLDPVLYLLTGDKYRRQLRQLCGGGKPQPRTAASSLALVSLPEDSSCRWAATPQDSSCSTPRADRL
Sequence of P2Y6R-expressing 1321N1 astrocytoma cells (Q15077 whole entry): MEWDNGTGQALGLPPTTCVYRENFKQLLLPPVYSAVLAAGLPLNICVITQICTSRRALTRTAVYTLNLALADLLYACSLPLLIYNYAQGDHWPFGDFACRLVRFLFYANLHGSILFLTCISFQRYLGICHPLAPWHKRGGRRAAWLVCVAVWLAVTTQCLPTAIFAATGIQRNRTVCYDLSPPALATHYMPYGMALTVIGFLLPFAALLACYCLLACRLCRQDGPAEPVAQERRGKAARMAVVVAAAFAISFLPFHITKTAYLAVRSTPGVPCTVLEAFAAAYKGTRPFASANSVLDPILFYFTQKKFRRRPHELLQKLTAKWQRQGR
Sequence of human (h) P2Y6R (Q15077 whole entry): as above
Sequence of P2Y6R expressed on 1321N1 astrocytoma cells (Q15077 whole entry): as above
Sequence of hP2Y1R (P47900 whole entry): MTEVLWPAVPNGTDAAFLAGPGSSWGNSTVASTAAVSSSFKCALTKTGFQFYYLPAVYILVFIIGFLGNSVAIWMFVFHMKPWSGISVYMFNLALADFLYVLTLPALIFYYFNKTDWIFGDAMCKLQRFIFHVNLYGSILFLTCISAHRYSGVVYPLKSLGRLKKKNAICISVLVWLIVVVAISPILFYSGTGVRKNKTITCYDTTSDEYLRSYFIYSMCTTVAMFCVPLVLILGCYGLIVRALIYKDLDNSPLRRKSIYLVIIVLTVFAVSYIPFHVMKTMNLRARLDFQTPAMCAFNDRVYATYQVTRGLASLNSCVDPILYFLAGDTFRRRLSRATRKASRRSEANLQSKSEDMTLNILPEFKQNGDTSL

Inhibition of fluorescent binding of 16 to 1321N1-P2Y6R cells ([1]; 0.5 μM): significant reduction of labeling
Inhibition of fluorescent labeling by 16 (micrographs) [2]: inhibit fluorescent labeling
Compound: CO/N=c1/ccn([C@@H]2O[C@H](COP(=O)(O)OP(=O)(O)OP(=O)(O)OC[C@H]3O[C@@H](n4ccc(=O)[nH]c4=O)[C@H](O)[C@@H]3O)[C@@H](O)[C@H]2O)c(=O)[nH]1 [Compound 8, P^1-(Uridine 5′-)-P^4-(N^4-methoxycytidine 5′-) triphosphate]

Compound: CO/N=c1/ccn([C@@H]2O[C@H](COP(=O)(O)OP(=O)(O)OP(=O)(O)Oc3ccc4ccccc4c3)[C@@H](O)[C@H]2O)c(=O)[nH]1 [Compound 20]
% activation, P2Y4 (hP2Y4R): <50% ^c

Compound: S=C=Nc1cccc(NC(=S)NCCCCNC(=S)Nc2cccc(N=C=S)c2)c1 [MRS2578]
Inhibition of fluorescent binding of 16 to 1321N1-P2Y6R cells ([1]; 1 μM): significant reduction of labeling
Inhibition of fluorescent labeling by 16 (micrographs) [2]: inhibit fluorescent labeling

Compound: O=c1[nH]/c(=N\OCc2ccccc2)ccn1[C@@H]1O[C@H](COP(=O)(O)OP(=O)(O)O)[C@@H](O)[C@H]1O [Compound 6, N^4-benzyloxy-CDP]
P2Y6R selectivity vs. P2Y2R (P2Y6R): 82 fold
P2Y6R selectivity vs. P2Y4R (P2Y6R): 44 fold

EC50 (hP2Y2R): 2500 ± 660 nM
Specific labeling of 1321N1 cells expressing the hP2Y1R (hP2Y1R): no specific labeling
% activation, P2Y4 (hP2Y4R): <50% ^c
Selectivity toward the P2Y6R in comparison to the P2Y2R (human (h) P2Y6R; ratio of EC50 values): 280 fold
Selectivity toward the P2Y6R in comparison to the P2Y4R (human (h) P2Y6R; ratio of EC50 values): > 1100 fold
EC50 (human (h) P2Y6R; read-out: Potency, EC50, P2Y6, 1321N1 astrocytoma cells expressing recombinant hP2Y6, mean ± SEM): 9 ± 1.9 nM
P2Y6R potency gain over immediate precursor 15 (human (h) P2Y6R; vs 15 lacking the fluorophore): 11 fold
Activation of the hP2Y14R (hP2Y14R): did not activate
Compound: (N^4-(3-(AlexaFluor-NH-(CH2)6-triazole-(CH2)2-C≡C)-benzyloxy))-CDP [Compound 16]
Fluorescence of cells not expressing a P2YR [3]: no increase in fluorescence
Specific labeling of control 1321N1 cells [4]: no specific labeling
Cell-associated fluorescence, localization ([2]; 2 μM, 60 min incubation at 37 °C, confocal microscopy): receptor-dependent and mainly intracellular

EC50 (hP2Y2R): > 10000 nM
% activation, P2Y4 (hP2Y4R): <50% ^c
Compound: O=c1[nH]/c(=N\OCc2ccc(I)cc2)ccn1[C@@H]1O[C@H](COP(=O)(O)OP(=O)(O)O)[C@@H](O)[C@H]1O [Compound 13]

% activation, P2Y2 (hP2Y2R; percent of maximal activation by full agonist at 10 μM): <50% ^c
% activation, P2Y4 (hP2Y4R): <50% ^c
Compound: C#CCCOP(=O)(O)OP(=O)(O)OP(=O)(O)OC[C@H]1O[C@@H](n2cc/c(=N/OCc3ccccc3)[nH]c2=O)[C@H](O)[C@@H]1O [Compound 22]

Compound: O=C(Cn1c(=O)ccn([C@@H]2O[C@H](COP(=O)(O)OP(=O)(O)O)[C@@H](O)[C@H]2O)c1=O)c1ccccc1 [Compound 2, 3-phenacyl-UDP]
EC50 (P2Y6R): 70 nM

EC50 (hP2Y2R): > 10000 nM
% activation, P2Y4 (hP2Y4R): <50% ^c
Potency, EC50, P2Y6 (human (h) P2Y6R; 1321N1 astrocytoma cells expressing recombinant hP2Y6, mean ± SEM): nearly inactive
Compound: C#CCCCOP(=O)(O)OP(=O)(O)OP(=O)(O)OC[C@H]1O[C@@H](n2cc/c(=N/OCc3ccccc3)[nH]c2=O)[C@H](O)[C@@H]1O [Compound 23]

Blockade of cell labeling by 100 μM UDP ([1]; 100 nM to 1 μM): could not be blocked
Compound: N^4-(3-(Cy5-NH-(CH2)6-triazole-(CH2)2-C≡C)-benzyloxy)-CDP [Compound 17]
Dependence of 1321N1 cell labeling on P2Y6R expression ([1]; 100 nM to 1 μM): independent of the expression of the P2Y6R

Inhibition of fluorescent binding of 16 to 1321N1-P2Y6R cells ([1]; 10 μM): significant reduction of labeling
Compound: O=c1ccn([C@@H]2O[C@H](COP(=O)(O)OP(=O)(O)O)[C@@H](O)[C@H]2O)c(=O)[nH]1 [Compound 1, Uridine 5′-diphosphate]
EC50 (P2Y6R; endogenous agonist): 300 nM

Selectivity toward the P2Y6R in comparison to the P2Y4R (human (h) P2Y6R; ratio of EC50 values): > 260 fold
Compound: O=c1[nH]/c(=N\OCc2cccc(Br)c2)ccn1[C@@H]1O[C@H](COP(=O)(O)OP(=O)(O)O)[C@@H](O)[C@H]1O [Compound 10]
